Experimental data as given in ChEMBL document CHEMBL1139450, “Synthesis of a novel nitroimidazole-spermidine derivative as a tumor-targeted hypoxia-selective cytotoxin” (2004).

Assays:
V79 [1] = assay: Cytotoxicity of compound was assessed against suspended V79 cells exposed to 0.1 mM DFMO and 4 uM spermidine under aerobic conditions in clonogenic assay; type: functional, Cricetulus griseus
How it was run: (§1)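 Clonogenic assay in suspended V79 Chinese hamster lung fibroblasts exposed to drug in air (A) or N2 (H). CT50 is the drug concentration (mM) that cuts clonogenicity to 50% of matched controls; mean ± SEM of 4 determinations. Where used, DFMO was given to exponentially growing monolayers in air for 48 h beforehand. Spermidine was added alongside the drug under the same conditions. Student's t-test was run against matched controls.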

V79 [2] = assay: Cytotoxicity of compound was assessed against suspended V79 cells exposed to 0.1 mM DFMO and 4 uM spermidine under hypoxic conditions in clonogenic assay; type: functional, Cricetulus griseus; how it was run: as §1
V79 [3] = assay: Cytotoxicity of compound was assessed against suspended V79 cells exposed to 1 mM DFMO and 0.5 mM spermidine under aerobic conditions in clonogenic assay; type: functional, Cricetulus griseus; how it was run: as §1
V79 [4] = assay: Cytotoxicity of compound was assessed against suspended V79 cells exposed to 1 mM DFMO for 48 hr under aerobic conditions in clonogenic assay; type: functional, Cricetulus griseus; how it was run: as §1
V79 [5] = assay: Cytotoxicity of compound was assessed against suspended V79 cells exposed to 1 mM DFMO for 48 hr under hypoxic conditions in clonogenic assay; type: functional, Cricetulus griseus; how it was run: as §1
V79 [6] = assay: Cytotoxicity of compound was assessed against suspended V79 cells exposed to 4 uM spermidine under hypoxic conditions in clonogenic assay; type: functional, Cricetulus griseus; how it was run: as §1
V79 [7] = assay: Cytotoxicity of compound was assessed against suspended V79 cells treated with 4 uM spermidine under aerobic conditions in clonogenic assay; type: functional, Cricetulus griseus; how it was run: as §1
V79 [8] = assay: Cytotoxicity of compound was assessed against suspended V79 cells under aerobic conditions in clonogenic assay; type: functional, Cricetulus griseus; how it was run: as §1
V79 [9] = assay: Cytotoxicity of compound was assessed against suspended V79 cells under hypoxic conditions in clonogenic assay; type: functional, Cricetulus griseus; how it was run: as §1
[10] = Ratio of CT50 in aerobic condition to CT50 in hypoxic condition (CT50A/CT50H); type: functional
How it was run: (§2)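 Ratio of aerobic to hypoxic CT50 (CT50A/CT50H, air vs N2) from clonogenic assays in suspended V79 cells; each CT50 is the mean of 4 determinations. Where used, DFMO pretreatment was given to monolayers in air for 48 h. Spermidine was co-administered with the drug under the same conditions.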

[11] = Ratio of CT50 in aerobic condition to CT50 in hypoxic condition when V79 cells were exposed to 1 mM DFMO (CT50A/CT50H); type: functional; how it was run: as §2
[12] = Ratio of CT50 in aerobic condition to CT50 in hypoxic condition when V79 cells were exposed to 4 uM spermidine (CT50A/CT50H); type: functional; how it was run: as §2
[13] = Ratio of CT50 in aerobic condition to CT50 in hypoxic condition when V79 cells were exposed to 4 uM spermidine and 0.1 mM DFMO (CT50A/CT50H); type: functional; how it was run: as §2

Structure (SMILES): Cl.Cl.Cl.NCCCCN(CCCN)CC(O)Cn1ccnc1[N+](=O)[O-] (stereo not drawn)
- CT50 (V79 [1]): 1.15 mM
- CT50 (V79 [2]): 0.88 mM
- CT50 (V79 [3]): 0.63 mM
- CT50 (V79 [4]): 1.63 mM
- CT50 (V79 [5]): 0.74 mM
- CT50 (V79 [6]): 1.15 mM
- CT50 (V79 [7]): 2.64 mM
- CT50 (V79 [8]): 2.6 mM
- CT50 (V79 [9]): 1.28 mM
- Ratio [10]: 2
- Ratio [11]: 2.2
- Ratio [12]: 2.3
- Ratio [13]: 1.3
